Our source for the Cell survival and DNA relaxation values is ChEMBL document CHEMBL1134055, “The synthesis of amino-acid functionalized beta-carbolines as topoisomerase II inhibitors” (2001).

Bounds are passed on as bounds.

The subject of test [1] is PC-3. As to the kind of experiment: In vitro cell growth inhibition of PC3 cell line determined using non-radioactive cell proliferation assay at a dose of 100 uM. Format: functional, Homo sapiens. Summed up: (§1)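 Tetrazolium-type colorimetric proliferation assay (CellTiter 96 AQueous, non-radioactive); cells treated at 10, 50 and 100 µM; read as percent cell survival. All points in quadruplicate. Vehicle control DMSO (0.20%); m-AMSA (20, 40 µM) as reference control.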

The test system of test [2] is PC-3. The test can be described thus: In vitro cell growth inhibition of PC3 cell line determined using non-radioactive cell proliferation assay at a dose of 10 uM. Format: functional, Homo sapiens. Summed up: as §1
For test [3], the system named is NCI-H520. As to the kind of experiment: In vitro cell growth inhibition of H520 cell line determined using non-radioactive cell proliferation assay at a dose of 10 uM. It is filed as functional, Homo sapiens. In short, it runs like this: as §1
Test [4] deals with NCI-H520. As to the kind of experiment: In vitro cell growth inhibition of H520 cell line determined using non-radioactive cell proliferation assay at a dose of 50 uM. It is filed as functional, Homo sapiens. In short, it runs like this:
as §1

Test [5] concerns NCI-H520. The test can be described thus: In vitro cell growth inhibition of H520 cell line determined using non-radioactive cell proliferation assay at a dose of 100 uM. Format: functional, Homo sapiens. Summed up:
as §1

For test [6], the system named is PC-3. The test can be described thus: In vitro cell growth inhibition of PC3 cell line determined using Non-Radioactive Cell Proliferation Assay at a dose of 50 uM. It is filed as functional, Homo sapiens. In short, it runs like this: as §1
The subject of test [7] is NCI-H520. The test can be described thus: In vitro cell growth inhibition of H520 cell line determined using Non-Radioactive Cell Proliferation Assay at a dose of 100 uM. It is filed as functional, Homo sapiens. In short, it runs like this: as §1
The nature of test [8]: Inhibition of topo II-mediated DNA relaxation measured by topo II-mediated DNA relaxation assay; ++ indicates drug interaction with topo II. It is filed as functional. Summed up:
(§2)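 Relaxation of supercoiled plasmid pUC18 DNA (E. coli) by topo II (2.0 units per reaction) in Tris-Cl pH 8.0 buffer with KCl, MgCl2, ATP, DTT and BSA; 1 µL of 1 mM drug in 10% DMSO per 10 µL reaction, enzyme added last; 37 °C for 30-45 min. Stopped with sarkosyl buffer, chloroform/isoamyl alcohol extraction, 1% agarose gel, ethidium stain. Densitometric qualitative scoring; gels in triplicate.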

The nature of test [9]: Inhibition of topo II-mediated DNA relaxation measured by topo II-mediated DNA relaxation assay; +++ indicates drug interaction with topo II. It is filed as functional. Summed up:
as §2

A short description of test [10]: Inhibition of topo II-mediated DNA relaxation measured by topo II-mediated DNA relaxation assay; ++++ indicates drug interaction with topo II. Format: functional. In short, it runs like this: as §2

On to `COc1cc([C@@H]2c3[nH]c4ccccc4c3C[C@H]3C(=O)N4CCC[C@H]4C(=O)N23)cc(OC)c1O`, for which the Cell survival in the test with PC-3 [1], in the test on PC-3 [2], with NCI-H520 [3], in the test on NCI-H520 [4], in the test on NCI-H520 [5] and with PC-3 [6] was greater than 100% throughout.

With `COC(=O)[C@@H](Cc1ccc(O)cc1)NC(=O)[C@@H]1Cc2c([nH]c3ccccc23)[C@@H](c2cc(OC)c(O)c(OC)c2)N1`, the Cell survival in the test with PC-3 [1] is reported as 89.8%; with NCI-H520 [7] it was 83.2%; in the test with PC-3 [2], 88.5%; with NCI-H520 [3], greater than 100%; in the test on NCI-H520 [4], 79%; in the test with PC-3 [6], greater than 100%.

On to `COC(=O)[C@H](C)NC(=O)[C@@H]1Cc2c([nH]c3ccccc23)[C@@H](c2cc(OC)c(O)c(OC)c2)N1`, for which the Cell survival in the test with PC-3 [1] is on record as 95.8%; in the test on NCI-H520 [7], greater than 100%; in the test on PC-3 [2], greater than 100%; with NCI-H520 [3] it was greater than 100%; in the test on NCI-H520 [4], greater than 100%; with PC-3 [6], 96.6%.

As for `COC(=O)[C@H](CO)NC(=O)[C@@H]1Cc2c([nH]c3ccccc23)[C@@H](c2cc(OC)c(O)c(OC)c2)N1`, the Cell survival with PC-3 [1] was greater than 100%; with NCI-H520 [7], 79.6%; in the test with PC-3 [2], 99.7%; in the test on NCI-H520 [3], 87%; in the test with NCI-H520 [4], 90%; with PC-3 [6], 98.5%.

On to `COC(=O)[C@@H](NC(=O)[C@@H]1Cc2c([nH]c3ccccc23)[C@@H](c2cc(OC)c(O)c(OC)c2)N1)C(C)C`, for which the Cell survival is recorded as 95.3% in the test on PC-3 [1]; 93.6% in the test on NCI-H520 [7]; 91.9% in the test on PC-3 [2]; 87.6% with NCI-H520 [3]; 85.4% in the test with NCI-H520 [4]; 93.1% in the test on PC-3 [6].

As for `COc1cc([C@@H]2c3[nH]c4ccccc4c3C[C@H]3C(=O)N[C@H](C)C(=O)N23)cc(OC)c1O`, the Cell survival with PC-3 [1] came out at 95.3%; in the test with NCI-H520 [7] it was 91.5%; in the test on PC-3 [2], 82.6%; with NCI-H520 [3], 93.8%; with NCI-H520 [4] it was 99.7%; with PC-3 [6] it was 99.5%.

For `COC(=O)[C@@H](CC(C)C)NC(=O)[C@@H]1Cc2c([nH]c3ccccc23)[C@@H](c2cc(OC)c(O)c(OC)c2)N1`, the Cell survival in the test on PC-3 [1] was 99.4%; with NCI-H520 [7] it was 80.6%; in the test with PC-3 [2] it was greater than 100%; in the test on NCI-H520 [3], 85.2%; in the test with NCI-H520 [4] it was 84.3%; in the test on PC-3 [6], greater than 100%. Besides, the DNA relaxation result in test [8] is “drug interaction with topo II”.

Turning to `COC(=O)[C@H](NC(=O)[C@@H]1Cc2c([nH]c3ccccc23)[C@@H](c2cc(OC)c(O)c(OC)c2)N1)C(C)C`, the Cell survival in the test on PC-3 [1] is greater than 100%; in the test on NCI-H520 [7], 98.3%; in the test on PC-3 [2], greater than 100%; in the test with NCI-H520 [3] it was 90%; in the test with NCI-H520 [4], greater than 100%; with PC-3 [6], greater than 100%.

Turning to `COC(=O)[C@@H](Cc1ccccc1)NC(=O)[C@@H]1Cc2c([nH]c3ccccc23)[C@@H](c2cc(OC)c(O)c(OC)c2)N1`, the Cell survival in the test with PC-3 [1] is reported as 63.6%; in the test on NCI-H520 [7], 6.7%; in the test with PC-3 [2] it was greater than 100%; in the test on NCI-H520 [3], 77.6%; in the test on NCI-H520 [4], 33%; in the test with PC-3 [6], greater than 100%.

On to `COC(=O)CNC(=O)[C@@H]1Cc2c([nH]c3ccccc23)[C@@H](c2cc(OC)c(O)c(OC)c2)N1`, for which the Cell survival was 88.8% in the test on PC-3 [1]; greater than 100% in the test on NCI-H520 [7]; 99.7% with PC-3 [2]; greater than 100% in the test with NCI-H520 [3]; greater than 100% in the test on NCI-H520 [4]; greater than 100% with PC-3 [6].

As for `COC(=O)[C@@H](CCSC)NC(=O)[C@@H]1Cc2c([nH]c3ccccc23)[C@@H](c2cc(OC)c(O)c(OC)c2)N1`, the Cell survival in the test with PC-3 [1] is reported as greater than 100%; in the test on NCI-H520 [7] it was 89.6%; with PC-3 [2] it was greater than 100%; in the test with NCI-H520 [3] it was greater than 100%; with NCI-H520 [4], greater than 100%; with PC-3 [6], greater than 100%.

As to `COC(=O)[C@@H](Cc1c[nH]c2ccccc12)NC(=O)[C@@H]1Cc2c([nH]c3ccccc23)[C@@H](c2cc(OC)c(O)c(OC)c2)N1`, the Cell survival is given as 62.4% in the test with PC-3 [1]; 7.2% with NCI-H520 [7]; greater than 100% in the test on PC-3 [2]; greater than 100% in the test on NCI-H520 [3]; 35.2% in the test with NCI-H520 [4]; 84.9% with PC-3 [6]. In addition, in test [9], the DNA relaxation result was “drug interaction with topo II”.

In the case of `COC(=O)[C@H](Cc1c[nH]c2ccccc12)NC(=O)[C@@H]1Cc2c([nH]c3ccccc23)[C@@H](c2cc(OC)c(O)c(OC)c2)N1`, the Cell survival with PC-3 [1] is 6.7%; in the test on NCI-H520 [7] it was 2.8%; with PC-3 [2], 95.7%; with NCI-H520 [3], 67.9%; in the test on NCI-H520 [4], 61.1%; with PC-3 [6], 77%.

For `COC(=O)[C@H](CCSC)NC(=O)[C@@H]1Cc2c([nH]c3ccccc23)[C@@H](c2cc(OC)c(O)c(OC)c2)N1`, the Cell survival in the test on PC-3 [1] turned out to be 76.8%; in the test on NCI-H520 [7], 79.9%; in the test with PC-3 [2], 96.7%; with NCI-H520 [3], 99.2%; in the test with NCI-H520 [4], 91.2%; in the test with PC-3 [6], 88.2%.

Regarding `COC(=O)[C@H](NC(=O)[C@@H]1Cc2c([nH]c3ccccc23)[C@@H](c2cc(OC)c(O)c(OC)c2)N1)c1ccccc1`, the Cell survival in the test with PC-3 [1] is reported as greater than 100%; with NCI-H520 [7], 99.2%; in the test on PC-3 [2], greater than 100%; in the test with NCI-H520 [3] it was greater than 100%; in the test with NCI-H520 [4] it was greater than 100%; in the test on PC-3 [6], greater than 100%. Moreover, the DNA relaxation entry in test [9] is “drug interaction with topo II”.

`COc1cc([C@@H]2c3[nH]c4ccccc4c3C[C@H]3C(=O)NCC(=O)N23)cc(OC)c1O`: the Cell survival is 86.6% in the test with PC-3 [1]; 51.9% with NCI-H520 [7]; greater than 100% in the test on PC-3 [2]; 91.6% in the test on NCI-H520 [3]; 69.2% in the test on NCI-H520 [4]; greater than 100% in the test on PC-3 [6].

On to `COC(=O)[C@H](Cc1ccc(O)cc1)NC(=O)[C@@H]1Cc2c([nH]c3ccccc23)[C@@H](c2cc(OC)c(O)c(OC)c2)N1`, for which the Cell survival is given as 94.9% in the test on PC-3 [1]; 98.6% in the test with NCI-H520 [7]; greater than 100% in the test on PC-3 [2]; greater than 100% in the test with NCI-H520 [3]; greater than 100% in the test with NCI-H520 [4]; 96.4% in the test on PC-3 [6].

`COC(=O)[C@H](CC(C)C)NC(=O)[C@@H]1Cc2c([nH]c3ccccc23)[C@@H](c2cc(OC)c(O)c(OC)c2)N1`: the Cell survival in the test on PC-3 [1] is on record as 87.6%; in the test with NCI-H520 [7], 83.2%; in the test on PC-3 [2] it was greater than 100%; in the test on NCI-H520 [3], 84%; in the test with NCI-H520 [4], 89.2%; with PC-3 [6], 98.7%.

For `COC(=O)[C@@H](NC(=O)[C@@H]1Cc2c([nH]c3ccccc23)[C@@H](c2cc(OC)c(O)c(OC)c2)N1)c1ccccc1`, the Cell survival is listed as 64.5% with PC-3 [1]; 86.8% in the test on NCI-H520 [7]; 88.5% in the test on PC-3 [2]; 82.7% in the test with NCI-H520 [3]; 89.9% with NCI-H520 [4]; greater than 100% with PC-3 [6]. In addition, the DNA relaxation entry in test [10] is “drug interaction with topo II”.

Turning to `COC(=O)[C@H](CCCCN)NC(=O)[C@@H]1Cc2c([nH]c3ccccc23)[C@@H](c2cc(OC)c(O)c(OC)c2)N1`, the Cell survival is listed as 90.6% with PC-3 [1]; greater than 100% in the test on NCI-H520 [7]; 95.2% in the test with PC-3 [2]; 99.3% in the test on NCI-H520 [3]; greater than 100% in the test on NCI-H520 [4]; 91.2% in the test on PC-3 [6].

With `COC(=O)[C@@H](CCCCN)NC(=O)[C@@H]1Cc2c([nH]c3ccccc23)[C@@H](c2cc(OC)c(O)c(OC)c2)N1`, the Cell survival is reported as greater than 100% in the test with PC-3 [1]; 87.7% in the test with NCI-H520 [7]; greater than 100% in the test on PC-3 [2]; 78.3% in the test with NCI-H520 [3]; 76.9% in the test with NCI-H520 [4]; greater than 100% with PC-3 [6]. Besides, the DNA relaxation entry in [8] is recorded as “drug interaction with topo II”.

For `COC(=O)[C@@H](C)NC(=O)[C@@H]1Cc2c([nH]c3ccccc23)[C@@H](c2cc(OC)c(O)c(OC)c2)N1`, the Cell survival in the test on PC-3 [1] was greater than 100%; with NCI-H520 [7] it was greater than 100%; with PC-3 [2] it was 96.9%; with NCI-H520 [3], greater than 100%; in the test with NCI-H520 [4], greater than 100%; in the test with PC-3 [6], greater than 100%. Also, the DNA relaxation result in test [8] is given as “drug interaction with topo II”.
